PP1 inh: PP1-alpha phosphatase inhibitors, primary screen, counter-screen for PP5 inhibitor project, biochemical, fluorescence, OMFP substrate, single point. inhibition, % at 6.7 µM. purified PP1alpha. 0.9% of 320,000 active. AID 2235, 2010. Serine/threonine-protein phosphatase PP1-alpha catalytic subunit (Homo sapiens), P62136;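 active = inhibition above the mean inhibition of all tested compounds plus 3 SD, computed separately for each screening campaign, cut at about 15% in these data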
Target sequence (P62136 whole entry, looked up): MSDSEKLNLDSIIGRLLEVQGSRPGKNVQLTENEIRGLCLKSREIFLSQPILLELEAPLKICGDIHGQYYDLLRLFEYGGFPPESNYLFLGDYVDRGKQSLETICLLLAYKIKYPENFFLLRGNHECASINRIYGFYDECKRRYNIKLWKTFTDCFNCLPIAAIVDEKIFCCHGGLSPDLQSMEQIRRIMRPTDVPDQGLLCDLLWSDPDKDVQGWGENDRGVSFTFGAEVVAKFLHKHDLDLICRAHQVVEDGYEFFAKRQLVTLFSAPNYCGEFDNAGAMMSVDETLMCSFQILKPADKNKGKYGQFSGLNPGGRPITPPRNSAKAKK
NR2E3 ag-1: inhibitors of NR2E3-RetCOR corepressor binding, primary screen, NR2E3 agonist project, biochemical, TR-FRET, GST-NR2E3, biotin-RetCOR | inhibition of corepressor binding, % at 4.78 µM | 1536-well | 0.12% of 320,000 active;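 active = percent inhibition above the cutoff of mean plus 3 SD of all tested compounds, set per screening campaign, cut at about 20% in these data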
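Format: 1536-well format; test system: GST-NR2E3 and biotin-RetCOR proteins; read-out basis: percent inhibition of TR-FRET ratio; timing: 5 h incubation at 4 °C; detection: time-resolved FRET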
PP5 primary: PP5 phosphatase inhibitors, primary screen, biochemical, fluorescence; purified PP5c, OMFP substrate fluorescence; inhibition, % at 6.7 µM; 0.18% of 320,000 active; AID 1987, 2009;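 active = inhibition above the campaign's mean inhibition across all tested compounds plus 3 SD, cut at about 9.5% in these data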
NR2E3 ag-2: NR2E3 agonists in two-hybrid cells, primary screen, cell-based, luminescence, CHO-S, Gal4-NCOR/VP16-NR2E3; AID 602229, 2012; luciferase; 0.35% of 360,000 active; inhibition of corepressor binding, % at 3.98 µM; Photoreceptor-specific nuclear receptor (Homo sapiens), Q9Y5X4;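 active = inhibition above the mean of all tested compounds plus 3 SD, cut at about 70% in these data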;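 also: higher means lower luciferase signal from less NR2E3 corepressor binding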
NR2E3 ag confirm: NR2E3 agonists, confirmation, biochemical, TR-FRET; 39% of 360 active; activation (reported as inhibition), % at 3.98 µM; AID 2379, 2010; shares compounds with NR2E3 ag-1; cell-free NR2E3 corepressor release, 5 h; in the data active = activation above about 20%
PPARg-NCOR2 ctr: agonists of PPARg-NCOR2 corepressor interaction, counter-screen for NR2E3 agonist project, biochemical, TR-FRET. shares compounds with NR2E3 ag-1. TR-FRET PPARg-NCOR2 coregulator interaction. inhibition, % at 3.98 µM. 45% of 360 active; in the data active = inhibition above about 20%
Large screens that a line does not name were inactive (follow-up assays come after a bar, where shown). This is a sample that favours compounds with a hit; in the whole collection about 1.3% have one here.

CSCCC(NC(=O)c1ccc(Cl)cc1Cl)C(=O)NCC(c1cccs1)N(C)C (centres undefined)	none (no result: PP1 inh, NR2E3 ag-1, PP5 primary)
N#CC(=Cc1ccc(O)cc1)C(N)=C(C#N)C#N	NR2E3 ag-1 23 | NR2E3 ag confirm inactive | PPARg-NCOR2 ctr inactive
O=C1C=C(O)C(n2cncn2)C(c2ccc3c(c2)OCO3)C1 (centres undefined)	NR2E3 ag-1 24 | NR2E3 ag confirm inactive | PPARg-NCOR2 ctr inactive
O=C(Cc1ccccc1)c1c[nH]c(C(=O)NCCCn2ccnc2)c1	none (no result: NR2E3 ag-2)
CCc1cccc(NC(=O)Cn2c(=O)c3cccn3c3ccccc32)c1	NR2E3 ag-1 26 | NR2E3 ag confirm inactive | PPARg-NCOR2 ctr inactive
CN(C(=O)c1ccc(NC(=O)Cc2ccc(NC(=O)C3CCN(C(=O)C4CCCC4)CC3)cc2)cc1)C1CC1	NR2E3 ag-1 25 | NR2E3 ag confirm inactive | PPARg-NCOR2 ctr inactive
N#CCC(N)=C(C#N)C#N	NR2E3 ag-1 26 | NR2E3 ag confirm inactive | PPARg-NCOR2 ctr inactive
CC(=O)c1sccc1NC(=O)c1ccccc1C(=O)O	NR2E3 ag-1 34 | NR2E3 ag confirm 23 | PPARg-NCOR2 ctr inactive
COc1cccc(C2C(C(=O)c3cc4ccccc4o3)=C(O)C(=O)N2c2cc(C)on2)c1OC (centres undefined)	PP1 inh 15, NR2E3 ag-1 24 | NR2E3 ag confirm 25 | PPARg-NCOR2 ctr inactive
CCCCNc1c(-c2ccc(SC3CCCCC3)c(OC)c2)nc2ccc(C)cn12	none (no result: PP1 inh, NR2E3 ag-1, PP5 primary)
O=C(O)CCCN1C(=O)/C(=C/C=C/c2ccco2)SC1=S	PP1 inh 24, NR2E3 ag-1 32 | NR2E3 ag confirm inactive | PPARg-NCOR2 ctr 20
COc1cccc2cc(C(=O)C3=C(O)C(=O)N(Cc4ccco4)C3c3cccnc3)oc12 (centres undefined)	NR2E3 ag-1 28 | NR2E3 ag confirm 20 | PPARg-NCOR2 ctr 24
CCc1nnc(SCc2ccc([N+](=O)[O-])cc2)nc1CC	none
O=S(=O)(Nc1ccc(C(O)(C(F)(F)F)C(F)(F)F)cc1)c1cccc2ccccc12	none (no result: PP1 inh, NR2E3 ag-1, PP5 primary)
COc1ccccc1N=NNc1ccccc1OC	none (no result: PP1 inh, NR2E3 ag-1, PP5 primary)
O=C1C=C(c2ccc(F)nc2)C[C@@H](c2ccc3c(c2)OCO3)C1	none
O=C(C1=C(O)C(=O)N(Cc2ccco2)C1c1cccnc1)c1cc2ccccc2o1 (centres undefined)	NR2E3 ag-1 38 | NR2E3 ag confirm 43 | PPARg-NCOR2 ctr 42
S=c1[nH]c2ccccc2n2cccc12	NR2E3 ag-1 29 | NR2E3 ag confirm inactive | PPARg-NCOR2 ctr inactive
COc1cccc(CNC(=O)C2CCN(S(=O)(=O)c3ccc4c(c3)CC(C)N4C(=O)C3CC3)CC2)c1 (centres undefined)	none
COc1ccccc1/C=C/C(=O)NCCc1ccccn1	none
CS(=O)(=O)N(CC(=O)N1CCN(c2cccc(Cl)c2)CC1)C1CCCCC1	none
C=CCc1c(C)nc(SC)nc1Nc1ccc(C)cc1	NR2E3 ag-1 25 | NR2E3 ag confirm inactive | PPARg-NCOR2 ctr inactive
CC(C)CCCN1C(Nc2ccccc2)=NC[C@@H]1CC(C)C	none
Cc1cc(N2C(=O)C(O)=C(C(=O)c3cc4ccccc4o3)C2c2cccc(Br)c2)no1 (centres undefined)	PP1 inh 37, NR2E3 ag-1 38 | NR2E3 ag confirm 48 | PPARg-NCOR2 ctr 46
COc1cc(C2C(C(=O)c3cc4ccccc4o3)=C(O)C(=O)N2c2cc(C)on2)cc(OC)c1OC (centres undefined)	PP1 inh 17, NR2E3 ag-1 30 | NR2E3 ag confirm 35 | PPARg-NCOR2 ctr 34
BrC(=C\c1ccccc1)/C=N/Nc1ccc2nncn2n1	none
COC(=O)c1cc2sc(Cl)cc2n1Cc1nc(-c2ccccc2)oc1C	NR2E3 ag-1 25 | NR2E3 ag confirm inactive | PPARg-NCOR2 ctr inactive
C=C(C)COc1ccc(-c2n[nH]c(C)c2Oc2ccccc2OC)c(O)c1	none
CC[C@@H]1C=C(C(=O)O)[C@H](c2ccc(Cl)c(Cl)c2)N1S(=O)(=O)c1ccc(C)cc1	none (no result: PP1 inh, NR2E3 ag-1, PP5 primary)
O=C(NCC(=O)N1CCC(Cc2ccccc2)CC1)c1ccc(Cl)cc1	none
O=C(Nc1ccc(Cl)c(C(=O)N2CCOCC2)c1)c1ccccc1	none
COc1cccc(CNC(=O)COC(=O)/C(C#N)=C/c2ccc(N(C)C)cc2)c1	NR2E3 ag-1 31 | NR2E3 ag confirm 36 | PPARg-NCOR2 ctr 35
O=C(O)CC(C(=O)O)N1C(=O)/C(=C/C=C/c2ccco2)SC1=S (centres undefined)	NR2E3 ag-1 39 | NR2E3 ag confirm 36 | PPARg-NCOR2 ctr inactive
Cc1ccc(C2C(C#N)=C(N)SC(N)=C2C#N)o1	NR2E3 ag-1 32 (no result: NR2E3 ag-2) | NR2E3 ag confirm 24 | PPARg-NCOR2 ctr 35
CCN(CC)S(=O)(=O)c1cc(C(=O)OCC(=O)Nc2cccc(S(=O)(=O)N(C)C)c2)ccc1F	NR2E3 ag-1 22 | NR2E3 ag confirm inactive | PPARg-NCOR2 ctr inactive
O=C(C1=C(O)C(=O)N(Cc2ccco2)C1c1cccc(O)c1)c1ccco1 (centres undefined)	none
Cc1ccc(-c2c3c([nH]c(=S)c2C#N)CCCC3)o1	NR2E3 ag-1 49 | NR2E3 ag confirm 82 | PPARg-NCOR2 ctr 75
CCCS(=O)(=O)NC(=O)C1(C)CCN(C(=O)c2nc(C)oc2C)C1 (centres undefined)	none (no result: PP1 inh, NR2E3 ag-1, PP5 primary)
C=CCOc1ccc(CN(C)c2ccc(S(=O)(=O)N3CCN(C)CC3)cc2[N+](=O)[O-])cc1	none
COc1ccc(C2=NN(C(=O)CN3CCCC3)C(c3ccc(OC)cc3)C2)cc1 (centres undefined)	none
CSc1ccc(NC(=O)C2(C)CCN2C(=O)c2sccc2C)cc1 (centres undefined)	none (no result: PP1 inh, NR2E3 ag-1, PP5 primary)
CCCOc1cccc(C2C(C(=O)c3cc4ccccc4o3)=C(O)C(=O)N2c2cc(C)on2)c1 (centres undefined)	PP1 inh 26, NR2E3 ag-1 24 | NR2E3 ag confirm 34 | PPARg-NCOR2 ctr 36
Cc1ccc(CSCCNC(=O)c2ccc(N(C)S(=O)(=O)c3ccccc3)cc2)cc1	NR2E3 ag-1 22 | NR2E3 ag confirm inactive | PPARg-NCOR2 ctr inactive
CC(=O)c1ccc(NC(=O)c2cc(S(=O)(=O)N3CCOCC3)ccc2C)cc1	none

Screens: PubChem BioAssay, The Scripps Research Institute Molecular Screening Center
